Laboratory results as given in ChEMBL document CHEMBL4513216, “Probing the Open Global Health Chemical Diversity Library for Multistage-Active Starting Points for Next-Generation Antimalarials” (ACS Infect Dis, 2020).

Test: Toxicity liver stage against HepG2, at 10uM
Assay type: cell-based
Set-up: test concentration 10 uM, cell line HepG2-A16-CD81EGFP
Settings: human, HepG2-A16-CD81EGFP cells; read-out: INHIBITION
Method in brief: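 Uninfected HepG2-A16-CD81EGFP cells, 3 × 10^3 per well, 1536-well, plated on prespotted compound at 10 μM final, parasite-free screening media added to match infected plates; puromycin 10 μM positive, DMSO 0.5% negative; run in parallel with 48 h PbLuc assay at 37 °C, 5% CO2; viability by CellTiter-Glo luminescence, normalized to controls.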

Compound | cytotoxicity at 10 µM [%]
CC(C)(C)CC(=O)N[C@@H]1CO[C@H](CNC(=O)c2ccncc2)[C@H]1O | -3.81
CC(C)CN1CC[C@H](c2nnc(COc3ccc(F)cc3)o2)C1 | -1.81
CC(C)(C)CC(=O)NC[C@H]1OC[C@@H](NCc2ccccn2)[C@@H]1O | -5.28
CN(C)C(=O)c1cc(-c2ccccc2)[nH]n1 | -4.5
CCOC(=O)[C@H]1[C@@H](O)C(=O)N(C)C12CCN(C(=O)CC(C)(C)C)CC2 | -4.1
COCCn1ccc(=O)c(OCC(=O)Nc2ccc(OC)cc2)c1C | 0.955
COc1ccccc1-c1cc(C(=O)Nc2nc[nH]n2)[nH]n1 | -2.2
COCCCNC(=O)Cc1cc(-c2ccccc2)on1 | -7.39
Cc1ccc(Cl)cc1NC(=O)C1CSc2ncc(C)c(=O)n2C1 (centres undefined) | 1.42
Cc1cccc(NC(=O)c2ccc(-n3cncn3)nn2)n1 | -0.895
CC(=O)N1CCC2(CC1)[C@@H]1CN(C(=O)N(C)C)C[C@@H]1C(=O)N2C | 2.38
Cc1nc(COCc2nc3c(o2)CN(C(=O)c2ccoc2)C3)cs1 | -1.95
CC(C)NC(=O)C1CN(Cc2cccs2)Cc2ccnn2C1 (centres undefined) | -1.89
Cc1cnc(N2C[C@@H]3[C@@H](C(=O)NCC(C)C)CCS(=O)(=O)[C@@H]3C2)nc1 | -155
O=c1cc(CNS(=O)(=O)C2CC2)nc2n1CCCNC2 | 7.83
CCS(=O)(=O)N1CCN(C(=O)NC(C)C)CC2(CC(=O)N(C)C2)C1 (centres undefined) | 6.62
Cc1ccc(N2CCc3sc(C(=O)N4CCOCC4)cc32)nn1 | -0.142
COCC(=O)N1CCc2c(CNS(C)(=O)=O)n[nH]c2C1 | 4.32
Cc1ccc(N2CCCc3sc(C(=O)NCc4ccc(C)o4)nc32)nn1 | 4.93
CN(C(=O)Cn1nc(-c2ccc(Cl)cc2)ccc1=O)C1CCS(=O)(=O)C1 (centres undefined) | 1.96
CC1CCN(S(=O)(=O)c2cccn(CC(=O)NC3CCCC3)c2=O)CC1 | -14.6
CCC1=N[C@@]2(CC[C@@H]3CN(C(=O)Nc4ccc(F)cc4)C[C@@H]32)C(=O)N1 | -24

Compound | cytotoxicity at 10 µM [%]
CCn1cc(-c2cc(C(F)F)nc3sc(C(N)=O)c(N)c23)c(C)n1 | 3.04
NCc1n[nH]c(-c2ccc(Br)cc2)n1 | 19.7
CCn1cc(S(=O)(=O)N2CCCCCC2c2cc(C)on2)cn1 (centres undefined) | 7.43
Cc1cncc(C2CCN(C(=O)c3ccc(-n4cccn4)nc3)CC2)n1 | -0.701
Cc1cc(O)nc(C2CN(CC3(O)CCOCC3)CCO2)n1 (centres undefined) | -18.3
CNc1cncc(C2CCCN2S(=O)(=O)c2ccccc2F)n1 (centres undefined) | -15.1
CNc1cc(C)nc(C2CN(Cc3ccc(Cl)cn3)CCO2)c1 (centres undefined) | -26.2
CC(C)n1cnnc1SCCN(C)c1ccccc1 | 2.96
CC1(C)COCCN1C(=O)CCc1nc(-c2ccccn2)no1 | -4.59
NC(=O)C(NCCc1ccc(Cl)s1)c1ccccc1 (centres undefined) | 6.13
Cc1cc(C)n2c(CNCCNc3ccccc3)cnc2n1 | -144
COCCNS(=O)(=O)c1c(C)sc2ccccc12 | 1.11
CCOC(=O)C1(NCC(=O)Nc2cc(C)ccc2OC)CCCC1 | 6.9
CC(C)c1noc(CCNC(=O)NCC2Cc3ccccc3O2)n1 (centres undefined) | 7.4
COc1cc(CNC2CCCN(c3ncccn3)C2)cc2c1OCO2 (centres undefined) | 6.26
CCc1noc(C(C)N(C)Cc2ccc(OC)c(OC)c2)n1 (centres undefined) | -7.13
CCCC(=O)N1CCC(Nc2ncc(Br)cn2)CC1 | -8.69
O=C(Nc1cccnc1-n1cncn1)N(C1CCCC1)C1CC1 | -10.9
O=C(CCn1ccc2ccccc21)N1CCC(Nc2cccnn2)CC1 | 3.79
Cc1cc2c(cc1C)OC(C(=O)NCCNC(=O)C1CCCC1)C2 (centres undefined) | 7.71
N#Cc1ccnc(N2CCN(CC(O)c3ccc(F)c(F)c3)CC2)c1 (centres undefined) | 2.8
O=C(Nc1cccc(N2CCN(CC3CC3)CC2)c1)C1CCCO1 (centres undefined) | -1.23

Compound | cytotoxicity at 10 µM [%]
O=C(NCC1CC1)C1CSCN1S(=O)(=O)c1ccccc1 (centres undefined) | -4.43
O=S(=O)(NCCN1CC=CC1)c1cncc(Cl)c1 | -2.42
Cn1cnn(Cc2ccccc2F)c1=O | -3.09
CCC(Nc1ccc(Oc2ccccc2OC)cc1)C(N)=O (centres undefined) | 1.77
O=C(Cc1cc2c(cc1Br)OCCO2)NC1CCS(=O)(=O)C1 (centres undefined) | 10.1
O=c1ccn(Cc2nc(-c3ccccc3F)cs2)c(=O)[nH]1 | -1.2
NC(=O)C1CN(C(=O)NCC2(c3ccc(F)cc3)CCC2)CCO1 (centres undefined) | -5.07
CC(C)Cc1ncc(CNc2cnccc2CO)s1 | -6.53
CC(C)OCCCNC(=O)NC(C)c1ccc(-n2cncn2)cc1 (centres undefined) | -5.32
CCc1nsc(N2CCN(Cc3ccno3)CC2)n1 | -8.95
CN(CCn1cnnc1)S(=O)(=O)c1ccc(C(F)(F)F)nc1 | 6.71
O=C(CCc1nccs1)N1CCC(C(=O)O)(c2ccccc2)CC1 | 1.75
CC(CS(C)(=O)=O)N(C(=O)CCc1cccc(F)c1)C1CC1 (centres undefined) | -6.77
CCCC(NC(=O)c1ccc(OC)cc1F)c1nnn[nH]1 (centres undefined) | -7.61
CN(CCC(F)(F)F)C(=O)C1CCCN1C(=O)OC(C)(C)C (centres undefined) | -0.653
C1CC1c1nsc(N2CCN(C3CC3)CC2)n1 | -16.4
O=C(C1CC(F)(F)C1)N1C[C@@H]2CN(Cc3ccoc3)CCO[C@@H]2C1 | 7.81
Cn1ccnc1SCCNC(=O)CC1CCc2ccccc21 (centres undefined) | -3.05
O=C1O[C@@H]2CN(Cc3cccc(O)c3)C[C@@H]2N1CCCN1CCOCC1 | 0.476
CN(C)C1(CNc2nccc(-c3cnn(C)c3)n2)CCSC1 (centres undefined) | -126
Cc1cnc(C(=O)N2CCCC(Cn3cc(CC(C)C)nn3)C2)cn1 (centres undefined) | 1.33
CCS(=O)(=O)N1CCC(c2nccn2Cc2ccncc2)CC1 | -4

Compound | cytotoxicity at 10 µM [%]
CCCc1nnc(NC2CCN(C3CCOCC3)CC2)o1 | -4.92
Cc1cc(C)c(C(=O)N2CCC3(CCCNC3)C2)cc1C (centres undefined) | 2.52
CCN1CC2(CCC1=O)CCN(Cc1cscn1)CC2 | 2.48
CCc1cc(CN(C)C(=O)c2cc(=O)[nH]c(=O)[nH]2)on1 | 8.71
CCOCc1nc2c(c(N3CC=CC3)n1)CCN(C1CCOCC1)CC2 | -25.2
COc1cc(-c2nc3c([nH]2)CCCNC3=O)cc(OC)c1OC | 9.62
CCCOCC1CCN(C(=O)c2cnc(-c3csc(C)n3)nc2O)C1 (centres undefined) | 5.25
CCCc1n[nH]cc1C(=O)N1CCCC(c2nccn2CC2CC2)C1 (centres undefined) | 1.1
COc1cnc(N2C[C@@H](CN3CCOCC3)[C@@H](CO)C2)nc1 | -9.25
Oc1cc(CCC2CCCCN2)cc(-c2ccncc2)c1 (centres undefined) | -12.7
CN(CCO)C(=O)c1coc(CN2CCN(c3ccccc3F)CC2)n1 | 15.7
Cc1nc(C)n(CC2CCCN2Cc2ncc(-c3ccccc3)o2)n1 (centres undefined) | -4.92
CCOCC(O)CN1CCN(C(=O)c2ccccc2F)CC1 (centres undefined) | -2.15
O=C(NCCNc1ncccn1)c1ccc(Br)cc1 | -0.628
Cc1ccc(C(O)CNC(=O)NCc2csc(C)n2)cc1 (centres undefined) | -5.13
CCc1[nH]ncc1C(=O)N1CCCN(Cc2nccn2C(C)C)CC1 | -8.92
CC(C)CNC(=O)NC(=O)C(C)Nc1cccc(CN2CCOC2=O)c1 (centres undefined) | -3.37
COCC(c1cccc(C(F)(F)F)c1)N(C)C(=O)c1cccnc1 (centres undefined) | -5.28
CCC1CN(Cc2cccc(C(=O)N(C)C)c2)CCN1CCOC (centres undefined) | -2.99
Cc1nn(C)c(C)c1CC(=O)NCc1ccnc(N2CCOCC2)c1 | -14.7
CC(C)c1nc2n(n1)CC(NCc1ncc(C(C)(C)C)o1)CC2 (centres undefined) | -17.8
Cc1cnn(CC2CCCN2CC(=O)Nc2cc(C(C)C)no2)c1 (centres undefined) | 4.23

Compound | cytotoxicity at 10 µM [%]
CCOC(=O)N1CCC(NC(=O)Nc2cccnc2OCC)CC1 | -31.9
Cc1nn(C)c(N2CCOCC2)c1CNCc1ccc(CO)c(F)c1 | -14.5
Cc1oc(-c2ccco2)nc1CC(=O)N1CCC(CCO)C1 (centres undefined) | -2.02
Cc1cc(NC(=O)CN2CCn3c(nnc3-c3ccccc3)C2)no1 | -2.38
O=C(Nc1ccccn1)c1cncc(C2CCNCC2)n1 | -0.0757
COCCN1CC[C@@H]2OC(COCC(=O)N3CCCC3)CC[C@@H]21 (some centres undefined) | -3.29
CN(C)CCOCc1nnc2n1CCN(Cc1cccs1)CC2 | 9.03
c1cc(CN2CCc3ncc(CN4CCOCC4)n3CC2)cs1 | -0.269
c1nc2n(c1CN1CCCCC1)CCN(C1CCOC1)CC2 (centres undefined) | -152
Cc1ccc(N2CC3(COCCN(Cc4ccncc4)C3)OCC2=O)s1 (centres undefined) | 8.59
CS(=O)(=O)N1CC[C@H]2O[C@H](C(=O)NCCc3ccncc3)CC[C@H]21 | 4.41
Cc1ccc(CN2CCc3ncnc(OC(C)C)c3CC2)s1 | 22.8
Cc1nnc(N2C[C@H](OCC3CCCC3)[C@H]3OCCC[C@H]32)s1 | 5.16
O=C1COC2(CCN(C(=O)c3ccoc3)CC2)CN1Cc1ccccn1 | -1.11
Cc1ccc(CN2CC[C@@H]3[C@@H](CO[C@H]3CN3CCN(C)CC3)C2)s1 | 7.57
c1cc(CN2CCO[C@H]3[C@H](OCC4CCOCC4)CC[C@@H]32)co1 | -117
O=C(c1ccc[nH]1)N1CCO[C@]2(CCC[C@@H]2COc2cccnc2)C1 | 9.46
CS(=O)(=O)N1C[C@H]2CC[C@@H](C1)N(C(=O)CCc1ccsc1)C2 | 14.3
O[C@@H]1CC(CNCc2ccccn2)(COc2cccnc2)C[C@@H]1O (some centres undefined) | -10.3
COC1C[C@@H]2CN(C(=O)Cc3ccc(C)s3)C[C@@H]2C1 (some centres undefined) | 3.53
CC(C)=CCN1C[C@@H]2CC[C@H]1CN(C(=O)Cn1c(C)cc(C)nc1=O)C2 | -4.36
